For assay [1], the target named is T1, Endothelin-converting enzyme 1 (Homo sapiens) (UniProt P42892).
T1 sequence (whole entry): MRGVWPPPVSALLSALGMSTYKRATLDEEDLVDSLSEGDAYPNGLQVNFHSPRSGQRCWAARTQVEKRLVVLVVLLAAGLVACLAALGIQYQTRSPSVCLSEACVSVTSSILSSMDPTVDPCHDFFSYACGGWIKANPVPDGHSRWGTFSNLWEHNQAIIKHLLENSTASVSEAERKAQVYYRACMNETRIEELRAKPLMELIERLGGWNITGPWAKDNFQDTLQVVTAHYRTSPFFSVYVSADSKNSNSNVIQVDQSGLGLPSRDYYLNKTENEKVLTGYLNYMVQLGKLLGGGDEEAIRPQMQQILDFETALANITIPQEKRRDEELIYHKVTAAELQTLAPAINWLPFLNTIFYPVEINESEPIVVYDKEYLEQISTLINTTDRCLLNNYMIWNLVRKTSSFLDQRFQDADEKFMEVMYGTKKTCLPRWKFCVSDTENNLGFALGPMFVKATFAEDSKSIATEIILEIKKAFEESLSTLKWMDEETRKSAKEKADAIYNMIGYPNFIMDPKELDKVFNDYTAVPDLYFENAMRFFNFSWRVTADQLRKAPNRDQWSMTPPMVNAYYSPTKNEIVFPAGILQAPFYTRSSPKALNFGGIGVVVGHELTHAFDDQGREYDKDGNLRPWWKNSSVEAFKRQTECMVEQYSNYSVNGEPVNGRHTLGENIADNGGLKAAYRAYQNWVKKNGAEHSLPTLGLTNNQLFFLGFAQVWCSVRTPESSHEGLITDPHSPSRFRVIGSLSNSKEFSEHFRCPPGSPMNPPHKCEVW
Briefly: Inhibition of Endothelin-converting enzyme 1 activity at a concentration of 1 uM. A digest of the protocol: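 Human recombinant ECE-1a came from CHO cell membranes. Activity was measured with test compound at 1 µM and expressed as percent inhibition.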

The target of assay [2] is T2, Neprilysin (Rattus norvegicus, UniProt P07861).
T2 sequence (P07861 whole entry): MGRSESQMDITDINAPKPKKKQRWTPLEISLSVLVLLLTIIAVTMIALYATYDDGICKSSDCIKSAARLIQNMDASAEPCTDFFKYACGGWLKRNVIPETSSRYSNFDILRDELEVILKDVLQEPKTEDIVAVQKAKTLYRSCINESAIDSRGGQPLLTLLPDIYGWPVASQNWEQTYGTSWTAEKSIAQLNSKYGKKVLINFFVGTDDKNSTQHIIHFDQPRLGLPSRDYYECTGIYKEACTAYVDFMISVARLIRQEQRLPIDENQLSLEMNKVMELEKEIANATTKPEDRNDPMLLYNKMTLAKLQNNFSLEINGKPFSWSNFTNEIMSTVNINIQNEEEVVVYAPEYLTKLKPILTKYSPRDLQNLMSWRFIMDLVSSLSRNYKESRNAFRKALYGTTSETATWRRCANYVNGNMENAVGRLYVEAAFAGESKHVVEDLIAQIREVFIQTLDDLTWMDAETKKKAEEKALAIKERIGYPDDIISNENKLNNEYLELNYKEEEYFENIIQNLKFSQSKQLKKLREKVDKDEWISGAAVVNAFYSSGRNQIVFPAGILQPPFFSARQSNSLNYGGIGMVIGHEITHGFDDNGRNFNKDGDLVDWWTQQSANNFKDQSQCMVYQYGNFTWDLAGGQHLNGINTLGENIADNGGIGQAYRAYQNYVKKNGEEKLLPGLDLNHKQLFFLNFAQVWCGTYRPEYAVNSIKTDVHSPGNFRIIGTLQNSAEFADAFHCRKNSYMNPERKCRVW
Briefly: In vitro inhibition of rat neutral endopeptidase.

A short description of assay [3]: Selectivity ratio of IC50 NEP/IC50 ECE. A digest of the protocol:
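ECE selectivity was the ratio of IC50 against rat kidney cortex NEP 24.11 to IC50 against CHO-membrane human recombinant ECE-1a.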

Assay [4] has as its target T3, Endothelin-converting enzyme 1 (Homo sapiens, UniProt P42892).
T3 sequence (P42892 whole entry): T1 sequence (whole entry)
Briefly: In Vitro inhibition of recombinant human endothelin converting enzyme-1. A digest of the protocol: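 Enzyme was human recombinant ECE-1a from membranes of CHO cells expressing it. The IC50 was determined by the assay method of earlier work.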

With `O=C(O)CNC(=O)[C@H](Cc1ccc2c(c1)oc1ccccc12)NCP(=O)(O)O`, in assay [1], the inhibition (as a rule, the drop in the measured response relative to a control, in per cent) came out at 43%. In addition, the IC50 – broadly, the point on the concentration scale where inhibition reaches its midpoint – in assay [2] is more than 10000 nM.

For `CC(C)C[C@H](NC(=O)[C@H](CC#Cc1ccc(F)cc1F)NCP(=O)(O)O)C(=O)N[C@@H](C)C(=O)O`, half-maximal inhibition in assay [2] (IC50) was put at 5800 nM. Further, the Selectivity in assay [3] came out at 725.

Consider `O=P(O)(O)C(CCc1cccc2ccccc12)N[C@@H](Cc1ccc(-c2ccccc2)cc1)c1nnn[nH]1` (stereo partly specified), for which, in assay [2], half-maximal inhibition (IC50) was put at 5 nM. Also, in assay [3], the Selectivity worked out at 0.29.

Turning to `CC(C)C[C@H](NC(=O)[C@H](CC#Cc1ccc(F)cc1F)NCP(=O)(O)O)C(=O)O`, the IC50 in assay [2] worked out at 6700 nM. For the same molecule, the Selectivity in assay [3] was found to be 131.

Consider `CC(NC(=O)[C@H](Cc1ccc2c(c1)oc1ccccc12)NCP(=O)(O)O)C(=O)O` (stereo partly specified), for which the inhibition in assay [1] worked out at 35%. Further, inhibition in assay [2] was half-maximal at 1640 nM (IC50).

As to `O=P(O)(O)CN[C@@H](CC#Cc1ccccc1F)c1nnn[nH]1`, the IC50 in assay [2] amounted to 14 nM. Also, the Selectivity in assay [3] was determined as 0.1.

`O=C(NCCc1ccc(-c2ccccc2)cc1)[C@H](Cc1ccc2c(c1)oc1ccccc12)NCP(=O)(O)O` yielded an inhibition in assay [1] of 5%.

In turn, `O=C(NCCc1ccccc1)[C@H](Cc1ccc2c(c1)oc1ccccc12)NCP(=O)(O)O` registered an inhibition in assay [1] of 29%.

With `O=C(O)[C@H](Cc1ccc2c(c1)oc1ccccc12)NC(CCc1cccc2ccccc12)P(=O)(O)O` (stereo in doubt; 40a') [listing 1 of 2 here], the IC50 in assay [4] was 24 nM; in assay [2], 13800 nM.

For the molecule `O=C(O)[C@H](Cc1ccc2c(c1)oc1ccccc12)NC(CCc1cccc2ccccc12)P(=O)(O)O` (stereo in doubt; 40a') [listing 2 of 2 here], the inhibition in assay [1] was determined as 95%. In assay [3], the Selectivity was determined as 574.

Regarding `O=C(O)[C@H](Cc1ccc2c(c1)oc1ccccc12)NC(CCc1cccc2ccccc12)P(=O)(O)O` (stereo in doubt; 40b') [listing 1 of 2 here], the IC50 in assay [4] was found to be 1800 nM.

Regarding `O=C(O)[C@H](Cc1ccc2c(c1)oc1ccccc12)NC(CCc1cccc2ccccc12)P(=O)(O)O` (stereo in doubt; 40b') [listing 2 of 2 here], in assay [1], the inhibition worked out at 34%.

As to `COc1cccc(CCC(N[C@@H](Cc2ccc3c(c2)oc2ccccc23)C(=O)O)P(=O)(O)O)c1OC` (stereo in doubt; 40c) [listing 1 of 2 here], the IC50 is 19 nM in assay [4] and 24000 nM in assay [2].

For `COc1cccc(CCC(N[C@@H](Cc2ccc3c(c2)oc2ccccc23)C(=O)O)P(=O)(O)O)c1OC` (stereo in doubt; 40c) [listing 2 of 2 here], the inhibition in assay [1] was found to be 95%. Moreover, the Selectivity in assay [3] stood at 1260.

For `COc1cccc(CCC(N[C@@H](Cc2ccc3c(c2)oc2ccccc23)C(=O)O)P(=O)(O)O)c1OC` (stereo in doubt; 40d') [listing 1 of 2 here], the IC50 is 110 nM in assay [4] and 6400 nM in assay [2].

For the molecule `COc1cccc(CCC(N[C@@H](Cc2ccc3c(c2)oc2ccccc23)C(=O)O)P(=O)(O)O)c1OC` (stereo in doubt; 40d') [listing 2 of 2 here], in assay [1], the inhibition was 85%. In assay [3], the Selectivity is 58.

`COc1ccc(CCC(N[C@@H](Cc2ccc3c(c2)oc2ccccc23)C(=O)O)P(=O)(O)O)cc1OC` (stereo in doubt; 40e') [listing 1 of 2 here]: the IC50 in assay [4] is 29 nM; in assay [2] it was more than 10000 nM.

The molecule `COc1ccc(CCC(N[C@@H](Cc2ccc3c(c2)oc2ccccc23)C(=O)O)P(=O)(O)O)cc1OC` (stereo in doubt; 40e') [listing 2 of 2 here] yielded an inhibition in assay [1] of 93%. Further, the Selectivity in assay [3] was more than 345.

For the molecule `COc1ccc(CCC(N[C@@H](Cc2ccc3c(c2)oc2ccccc23)C(=O)O)P(=O)(O)O)cc1OC` (stereo in doubt; 40f ') [listing 1 of 2 here], the IC50 in assay [4] came to 890 nM.

In assay [1], `COc1ccc(CCC(N[C@@H](Cc2ccc3c(c2)oc2ccccc23)C(=O)O)P(=O)(O)O)cc1OC` (stereo in doubt; 40f ') [listing 2 of 2 here] registered an inhibition of 58%.

For the molecule `COc1cc(OC)c(OC)cc1CCC(N[C@@H](Cc1ccc2c(c1)oc1ccccc12)C(=O)O)P(=O)(O)O` (stereo in doubt; 40i') [listing 1 of 2 here], the IC50 in assay [4] is 40 nM; in assay [2], more than 10000 nM.

Molecule `COc1cc(OC)c(OC)cc1CCC(N[C@@H](Cc1ccc2c(c1)oc1ccccc12)C(=O)O)P(=O)(O)O` (stereo in doubt; 40i') [listing 2 of 2 here] came in with an inhibition in assay [1] of 91%. For the same molecule, the Selectivity in assay [3] is more than 250.

For the molecule `COc1cc(OC)c(OC)cc1CCC(N[C@@H](Cc1ccc2c(c1)oc1ccccc12)C(=O)O)P(=O)(O)O` (stereo in doubt; 40j'), the inhibition in assay [1] is 38%.

Turning to `COc1ccc(CCC(N[C@@H](Cc2ccc3c(c2)oc2ccccc23)C(=O)O)P(=O)(O)O)c(OC)c1OC` (stereo in doubt; 40k') [listing 1 of 2 here], the figures for the IC50 in assay [4] and in assay [2] were 35 nM and 15000 nM, respectively.

`COc1ccc(CCC(N[C@@H](Cc2ccc3c(c2)oc2ccccc23)C(=O)O)P(=O)(O)O)c(OC)c1OC` (stereo in doubt; 40k') [listing 2 of 2 here] returned an inhibition in assay [1] of 91%. Also, the Selectivity in assay [3] was found to be 428.

On to `COc1ccc(CCC(N[C@@H](Cc2ccc3c(c2)oc2ccccc23)C(=O)O)P(=O)(O)O)c(OC)c1OC` (stereo in doubt; 40l') [listing 1 of 2 here], for which the IC50 in assay [4] was 520 nM.

In assay [1], `COc1ccc(CCC(N[C@@H](Cc2ccc3c(c2)oc2ccccc23)C(=O)O)P(=O)(O)O)c(OC)c1OC` (stereo in doubt; 40l') [listing 2 of 2 here] showed an inhibition of 64%.

For the molecule `O=C(O)[C@H](Cc1ccc2c(c1)oc1ccccc12)NC(CCc1cccc2cccnc12)P(=O)(O)O` (stereo in doubt; 40m') [listing 1 of 2 here], the IC50 in assay [4] was 14 nM; in assay [2], 59000 nM.

In turn, `O=C(O)[C@H](Cc1ccc2c(c1)oc1ccccc12)NC(CCc1cccc2cccnc12)P(=O)(O)O` (stereo in doubt; 40m') [listing 2 of 2 here] showed an inhibition in assay [1] of 94%. For the same molecule, the Selectivity in assay [3] was determined as 4210.

For `O=C(O)[C@H](Cc1ccc2c(c1)oc1ccccc12)NC(CCc1cccc2cccnc12)P(=O)(O)O` (stereo in doubt; 40n'), the inhibition in assay [1] stood at 78%. Besides, the Selectivity in assay [3] is 240.

In turn, `NCCCCC(N[C@@H](Cc1ccc2c(c1)oc1ccccc12)C(=O)O)P(=O)(O)O` (stereo in doubt; 40o') displayed an inhibition in assay [1] of 84%. In assay [3], the Selectivity was more than 1030.

Molecule `NCCCCC(N[C@@H](Cc1ccc2c(c1)oc1ccccc12)C(=O)O)P(=O)(O)O` (stereo in doubt; 40p') yielded an inhibition in assay [1] of 19%.

The molecule `NCCCC(N[C@@H](Cc1ccc2c(c1)oc1ccccc12)C(=O)O)P(=O)(O)O` (stereo in doubt; 40q') came in with an inhibition in assay [1] of 73%.

For `NCCCC(N[C@@H](Cc1ccc2c(c1)oc1ccccc12)C(=O)O)P(=O)(O)O` (stereo in doubt; 40r'), in assay [1], the inhibition was 29%.

For the molecule `CC(N[C@@H](Cc1ccc2c(c1)oc1ccccc12)C(=O)O)P(=O)(O)O` (stereo in doubt; 40u), the inhibition in assay [1] stood at 88%. In assay [3], the Selectivity came out at 292.

For `CC(N[C@@H](Cc1ccc2c(c1)oc1ccccc12)C(=O)O)P(=O)(O)O` (stereo in doubt; 40v), the inhibition in assay [1] was 81%. Moreover, the Selectivity in assay [3] was 261.

In the case of `O=P(O)(O)C(CCc1cccc2ccccc12)N[C@@H](Cc1ccc2c(c1)oc1ccccc12)c1nnn[nH]1` (stereo in doubt; 43a'), in assay [1], the inhibition stood at 98%. The Selectivity in assay [3] amounted to 81.

`O=P(O)(O)C(CCc1cccc2ccccc12)N[C@@H](Cc1ccc2c(c1)oc1ccccc12)c1nnn[nH]1` (stereo in doubt; 43b'): in assay [1], the inhibition was 73%. Also, the Selectivity in assay [3] was 29.

With `CC(C)C[C@H](NP(=O)(O)O[C@@H]1O[C@@H](C)[C@H](O)[C@@H](O)[C@H]1O)C(=O)N[C@@H](Cc1c[nH]c2ccccc12)C(=O)O` [PHOSPHORAMIDON], in assay [2], half-maximal inhibition (IC50) was put at 30 nM.

As to `O=C(O)CNC(=O)C(CS)Cc1ccccc1` (stereo unspecified) [THIORPHAN], the IC50 in assay [4] was more than 100000 nM.
